Screening results deposited in PubChem by several laboratories.
Most compounds without a hit are left out; they make up all but 6.4% or so of the library.
MPTP block: inhibitors of mitochondrial permeability transition pore | isolated mouse mitochondria, Ca2+ swelling absorbance, 30 min | inhibition, % at 10 µM | AID 602449 | hit rate 1.4% among 360,000;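 active = inhibition of 50% or more, scaled per plate between neutral and stimulator controls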;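 also: 0% = DMSO wells given calcium and 100% = 1 mM EGTA wells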
WT yeast gro inh: growth inhibition of WT yeast, mitochondrial fusion screen; mitochondrial fusion phenotypic screen, WT strain; inhibition, % at 10 µM; hit rate 2.1% among 190,000; AID 1362; in the data active = inhibition above about 58%; tested in S. cerevisiae
CHOP inh: blocks CHOP induction under ER stress; CHO-K1 CHOP-promoter luciferase, tunicamycin-induced, 15-18 h; inhibition, % at 10 µM; hit rate 3.8% among 220,000;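 active = compounds that reduced the stress-induced luciferase reporter signal by more than about 70% of percent inhibition, limit read from the data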;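 also: 0% = tunicamycin plus vehicle and 100% = wells without tunicamycin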
EBV gp42 block: blocks Epstein-Barr virus glycoprotein 42 binding; inhibition, % (tested at 21.74 µM); Q1HVG2; hit rate 0.42% among 220,000; AID 1085; Fluorescence polarization binding assay, mP read-out; in the data active = inhibition above about 50%
Target sequence (Q1HVG2 whole entry, looked up): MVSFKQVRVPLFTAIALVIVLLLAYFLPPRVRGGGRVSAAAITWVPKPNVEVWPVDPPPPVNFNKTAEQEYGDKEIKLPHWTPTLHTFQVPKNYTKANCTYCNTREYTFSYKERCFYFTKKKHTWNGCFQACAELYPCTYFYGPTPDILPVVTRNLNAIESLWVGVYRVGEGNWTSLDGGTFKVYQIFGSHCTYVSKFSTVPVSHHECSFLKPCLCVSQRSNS
GRIN3A LBD mod: modulates the human NR3A ligand-binding domain | NR3A LBD differential scanning fluorimetry, Tm shift; 0% = protein alone, 100% = glycine-bound protein | Tm shift relative to glycine control, % at 25 µM | hit rate 2.5% among 340,000 | AID 1259313;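 active = melting temperature shift of at least 10% of the positive control shift, at one fixed dose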
TbMetRS inhib: blocks T. brucei methionyl-tRNA synthetase activity; purified T. brucei MetRS, ATP depletion, Kinase-Glo luminescence; inhibition, % at 11.9 µM; hit rate 0.4% among 360,000;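 active = inhibition above a per-plate cutoff of the control wells' mean inhibition plus 3 SD, cut at about 5.5% in these data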;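 also: 0% = DMSO wells median and 100% = median of wells with control inhibitor compound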
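Material: parasite MetRS enzyme / Replication: singlicate, one well per compound / Signal: luminescence of leftover ATP / Schedule: 2 h aminoacylation at 25 °C after 15 min preincubation / Medium: HEPES-MgCl2-KCl buffer plus DTT, spermine, BSA, pyrophosphatase / Doses: 11.9 µM single point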
Rh123 counter: mitochondrial membrane potential, counter-screen. hit rate 78% among 5,000. AID 624504. inhibition, % at 10 µM. isolated mitochondria, Rhodamine 123 fluorescence. shares compounds with MPTP block; in the data active = inhibition above about 22%;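 also: 0% = DMSO vehicle and 100% = positive control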
MPTP abs DR: MPTP inhibition, dose response swelling confirmation. shares compounds with MPTP block. isolated mitochondria swelling, absorbance. IC50, µM. hit rate 58% among 780; in the data active = IC50 below about 20 µM
MPTP counter DR: MPTP inhibitor counter-screen activity, dose response; shares compounds with MPTP block; isolated mitochondria counterscreen, fluorescence read-out; IC50, µM; hit rate 49% among 780; AID 651564; in the data active = IC50 below about 80 µM
Starred values were filed as active, the others as inactive; / = no result given; ! = repeats disagree.

SMILES	MPTP block	WT yeast gro inh	CHOP inh	EBV gp42 block	GRIN3A LBD mod	TbMetRS inhib	Rh123 counter	others
CC(C(=O)NCCN1C(=O)S/C(=C\c2cccnc2)C1=O)N1C(=O)c2ccccc2C1=O (stereo not drawn)	0	-7	14	-15	2	-2	/
Cc1cc(S(=O)(=O)Nc2ccc(C(=O)NCC(c3ccccc3)N(C)C)cc2)ccc1F (stereo not drawn)	0	/	/	/	1	-1	/
CCCNC(=O)c1cc(S(=O)(=O)N2CCc3ccccc32)cn1C	71*	/	/	/	2	0	44*
O=C(CSc1nc2ccccc2s1)NNC(=S)Nc1ccc(Br)cc1	82*	0	13	-14	27*	0	83*
CCc1ccc(/C(C)=N\Nc2ccc([N+](=O)[O-])cc2)cc1	58*	8	69	-18	-1	-1	51*
CN1CCC(Oc2ccccc2Sc2ccccc2)CC1	92*	-4	41	-12	-1	-1	0	MPTP abs DR=10*;MPTP counter DR=34*
COc1ccc(CCN=C(N)NS(=O)(=O)c2ccc(OC)c(OC)c2)cc1OC	-1	/	/	/	-1	0	/
CN1CCN(c2ccc(NC(=S)NC(=O)c3cccc4c(Cl)cccc34)cc2)CC1	91*	/	/	/	-1	-1	-8
COc1ccc(CCNC(=O)CSc2nc3cc(Cl)ccc3o2)cc1OC	-2	3	17	-6	1	0	/
Cc1ccc2c(c1)c1c(n2CC(O)CNC2CCCCC2)CCCC1 (stereo not drawn)	80*	93*	94*	4	0	0	-20
COc1cccc(/C=N/NC(=S)NC2CC3CCC2C3)c1OC (stereo not drawn)	2	/	3	-4	2	0	/
CC1(C)Cc2c(cnn2-c2ccccc2)C(=O)/C1=N\NC(=O)c1ccccc1N	2	1	48	-14	-1	-1	/
CCCCN1C[C@H](c2ccc(OC)cc2)[C@@H](CC(=O)Nc2ccc(OC)cc2)C1=O	0	/	/	/	/	-1	/
Cc1cc(NC(=O)c2ccc(-c3ccccc3F)o2)no1	-2	6	27	-3	-2	-1	/
Cc1ccc(OCCC(=O)Nc2ccc(C)c(F)c2)cc1	3	3	37	2	-5	-1	/
COc1ccc(C(C)=NNc2ccc([N+](=O)[O-])cc2S(=O)(=O)Nc2ccccc2C(=O)O)c(OC)c1	86*	/	/	/	9	0	38*
Cc1cccc(NC(=O)Cn2cc(C(=O)C3CC3)c3ccccc32)c1C	56*	/	/	/	-2	-1	51*
Cc1cccc(NC(=S)NC(NC(=O)c2ccco2)C(Cl)(Cl)Cl)c1 (stereo not drawn)	7	11	15	-24	5	0	/
Cc1cc(NS(=O)(=O)c2ccc(NC(=O)C(C)Oc3ccccc3Cl)cc2)no1 (stereo not drawn)	-1	/	/	/	-1	-1	/
O=C(NC1C/C(=N/O)c2cc3c(cc21)OCO3)C(F)(F)F (stereo not drawn)	145*	-12	-1	-2	1	0	-8	MPTP abs DR=>100;MPTP counter DR=>80
CC(NCC(O)COc1ccc2ccccc2c1)c1ccccc1 (stereo not drawn)	2	/	/	/	-2	-1	/
Clc1ccc(COc2cccc(CNCc3ccncc3)c2)cc1	68*	34	34	-1	-2	0	85*
COc1ccc(NC(=O)CNC(=O)Cn2c(C)cc3ccccc3c2=O)cc1OC	70*	-11	13	-12	1	0	24*
CC(NC(=O)C1CCN(Cc2ccc(Oc3ccccc3)cc2)CC1)c1cccc2ccccc12 (stereo not drawn)	26	/	/	/	/	0	/
CC1CCCC(NC(=O)COC(=O)COc2ccccc2Cl)C1C (stereo not drawn)	-2	2	11	-14	-2	-1	/
SMILES	MPTP block	WT yeast gro inh	CHOP inh	EBV gp42 block	GRIN3A LBD mod	TbMetRS inhib	Rh123 counter	others
COc1ccc(C(=O)Nc2nc(-c3ccc([N+](=O)[O-])cc3)c(-c3ccc(OC)cc3)s2)cc1	25	2	-8	-47	1	1	/
COc1ccc(CNC(=O)Cc2nn(C)c(=O)c3ccccc23)cc1	61*	0	57	-6	11*	-1	51*
C#CCOCCOCCOCCNc1nc(N2CCN(C(=O)CCCCCCCCCCNC(=O)Cn3cc(CCCCCN)nn3)CC2)nc(N2CCN(C(=O)CCCCCCCCCCNC(=O)[C@H]([C@@H](C)CC)n3cc(CCCCCN)nn3)CC2)n1	163*	/	/	/	28*	0	101*
CC(OC(=O)c1ccc(Cl)cc1)C(=O)NCc1ccc2c(c1)OCO2 (stereo not drawn)	-1	/	/	/	2	0	/
O=[N+]([O-])c1ccc(N/N=C/c2sc(N3CCOCC3)nc2-c2ccccc2)c(S(=O)(=O)Nc2ccc(Cl)cc2)c1	86*	4	86*	-19	21*	0	76*
Cc1cc(NC(=O)Nc2cccc([N+](=O)[O-])c2)no1	16	-9	6	3	0	0	/
CCCN1CCC(=NNC(=O)CSc2cc(C)c(Br)cc2C)CC1	-1	18	49	-6	-5	0	/
Fc1ccc(NC(=S)Nc2cc(Cl)ccc2Cl)cc1	58*	-37	19	-15	0	0	78*
Cc1ccc(S(=O)(=O)NCCC(=O)Nc2ccc(Cl)c(Cl)c2)cc1	90*	20	83*	16	10*	6	87*
Cc1cc(/C=C2/SC(=S)N(c3cccc(Cl)c3)C2=O)c(C)n1-c1cccnc1	63*	/	/	/	3	-1	78*
Cc1nc(C(=O)Nc2ccccc2Cl)cc2c1[nH]c1ccccc12	55*	-12	51	-4	1	0	11	MPTP abs DR=>100;MPTP counter DR=>80
COc1cccc(/C=N/NC(=O)C(=O)Nc2ccccc2OC(F)(F)C(F)F)c1	1	13	32	1	-1	0	/
CCN(CC)S(=O)(=O)c1cccc(C(=O)N[C@H](C(=O)Nc2nc3ccc(F)cc3s2)C(C)C)c1	55*	1	27	-18	-3	0	72*
O=C1CSCC(=O)N1c1ncc(C(F)(F)F)cc1Cl	0	/	-21	-7	1	-1	/
Cc1cc(N2CCCCCC2)n2nc(C)c(-c3ccccc3)c2n1	1	/	/	/	4	0	/
O=C(c1cc2nc(-c3ccccc3)cc(C(F)(F)F)n2n1)N1CCN2CCCC2C1 (stereo not drawn)	-2	/	/	/	-1	1	/
NC(=NCCc1ccccc1)NC(=O)c1cc(Cl)ccc1O	56*	/	/	/	-4	0	74*
CCN(CC)c1ccc2nc3ccc(N)cc3[n+](-c3ccccc3)c2c1	54*	/	/	/	-2	-1	24*
COc1ccc(Br)cc1CN(C)CC(O)COc1ccc(Br)cc1 (stereo not drawn)	80*	/	/	/	0	2	-1	MPTP abs DR=18*;MPTP counter DR=42*
COc1c(Br)cc([N+](=O)[O-])c(OC)c1C(=O)NC(=O)Nc1cc(Cl)cc(Cl)c1	83*	/	23	-2	13*	0	85*
